Reference: PMC6413502 (Molecular pharmaceutics, 2018)
Entries after “also recorded” stand apart in the source; their conditions may differ. Like-named read-outs stand apart in the source and are kept apart here.

Key:
[1] = test system: scavenger receptors in the liver; settings: read-out: IC50, inhibition of 125I-DNA nanoparticle uptake by the liver; previously reported; cited from earlier work
[2] = Micelle formation of PEG-peptides without albumin; format: physicochemical; settings: dynamic light scattering, 1–40 nmol in 1 ml 150 mM sodium chloride; for micelle formation (in words): 50 mM sodium phosphate pH 7.4; for critical-micelle-concentration: 50 mM sodium phosphate pH 7.4, no albumin
In short: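 Particle size of the PEG-peptide was measured by dynamic light scattering at increasing amounts (1–40 nmol in 1 ml buffer) to locate the critical micelle concentration. Sizes are the mean and standard error of ten measurements, after deconvolution by intensity-averaged multimodal distribution.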

[3] = test system: scavenger receptors in the liver; settings: for percent of dose captured by the liver: mouse, in vivo, iv

## (Acr-Lys4)3-Acr-Lys-Cys-PEG5kDa [compound 27]
[1]
  IC50: 8 µM

## PEG2kDa-Cys-Tyr-(Leu-Lys4)3-Leu-Lys [compound 33]
[2]
  micelle formation (in words): avoided micelle formation
[3]; 33 compared with 32, saturation of liver uptake
  increase in potency (IC50) on decreasing PEG from 5 to 2 kDa: 6 fold

## PEG5kDa-Cys-Tyr-Leu4-(Leu-Lys)4-Lys4 [compound 40]
[2]
  micelle formation (in words): produced measurable micelles; also recorded: formed micelles
  critical-micelle-concentration: 2 to 5 µM

## PEG5kDa-Cys-Tyr-(Leu-Lys4)3-Leu-Lys [compound 32]
[2]
  micelle formation (in words): avoided micelle formation

## PEG5kDa-Cys-Tyr-Lys25 [compound 26]
[3]
  percent of dose captured by the liver: 5%

## PEG5kDa-Cys-Tyr-(Leu-Arg)8 [compound 38]
[2]
  micelle formation (in words): formed micelles
  critical-micelle-concentration: 2 to 5 µM
[3]
  percent of dose captured by the liver: 45%

## Tyr-(Phe-Lys4)3Phe-Lys-Cys-PEG5kDa [compound 30]
[2]
  micelle formation (in words): avoided the formation of detectable micelles

## PEG10kDa-Cys-Tyr-Lys25 [compound 25]
[3]
  percent of dose captured by the liver: 5%

## PEG20kDa-Cys-Tyr-Lys25 [compound 24]
[3]
  percent of dose captured by the liver: 28%

## PEG5kDa-Cys-Tyr-(Leu-Lys)6 [compound 36]
[2]
  micelle formation (in words): formed micelles
  critical-micelle-concentration: 2 to 5 µM

## PEG5kDa-Cys-Tyr-(Trp-Lys3)4 [compound 31]
[2]
  micelle formation (in words): avoided the formation of detectable micelles

## PEG30kDa-Cys-Tyr-Lys10 [compound 20]
[3]; read-out: apparent IC50, saturation of liver uptake, 125I-PEG-peptide i.v. tail vein, 1–80 nmol, triplicate mice, liver at 5 min, assuming 2-mL blood volume
  IC50: 1500 µM

## PEG5kDa-Cys-Tyr-(Leu-Lys)8 [compound 35]
[2]
  micelle formation (in words): formed micelles
  critical-micelle-concentration: 2 to 5 µM

## PEG5kDa-Cys-Tyr-(Leu-Lys)4 [compound 37]
[2]
  micelle formation (in words): formed micelles
  critical-micelle-concentration: 2 to 5 µM

## PEG5kDa-Cys-Tyr-(Lys)4-Leu-Lys4-Leu4 [compound 39]
[2]
  micelle formation (in words): produced measurable micelles; also recorded: formed micelles
  critical-micelle-concentration: 2 to 5 µM
